Measured values: ChEMBL document CHEMBL3616441, “Discovery of a Selective and CNS Penetrant Negative Allosteric Modulator of Metabotropic Glutamate Receptor Subtype 3 with Antidepressant and Anxiolytic Activity in Rodents” (J Med Chem, 2015)
The source made the active and inactive calls. No cut-off for these calls is given here.

Tests used:
MDCK [1] = assay: Apparent permeability from basolateral to apical side in MDCK cells expressing human MDR1 gene; assay type: ADME, cell-based, Canis lupus familiaris; settings: dog
In short: (§1)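 Permeability and P-gp efflux measured in MDCK cells transfected with human MDR1 gene.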

Brain [2] = assay: Fraction unbound in rat brain; assay type: ADME, tissue-based
[3] = Volume of distribution at steady state in rat at 1 mg/kg, iv and 3 mg/kg, po; assay type: ADME, organism-based; settings: in vivo, read-out: Vdss
In short: (§2)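 Rat IV PK, n = 2, 1.0 mg/kg as solution in 10% EtOH, 50% PEG 400, 40% saline (1 mg/mL); oral arm 3.0 mg/kg as fine microsuspension in 0.1% Tween 80 and 0.5% methyl cellulose in H2O (0.3 mg/mL).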

[4] = target: Metabotropic glutamate receptor 2 (Rattus norvegicus) (UniProt P31421); assay: Negative allosteric modulation of rat mGlu2 receptor assessed as calcium mobilization at 30 uM by cell based fluorescence assay; assay type: functional
In short: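 Rat mGlu2 calcium mobilization assay with fluorescence read-out; full concentration-response curve analysis up to 30 μM top concentration.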

Cytochrome P450 3A4 = Cytochrome P450 3A4 (Homo sapiens, UniProt P08684); assay: Inhibition of CYP3A4 in human liver microsomes by cocktail assay; assay type: ADME
In short: (§3)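 Human liver microsome cocktail incubation with probe substrates for four P450s; inhibition of each isoform measured.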

[5] = Plasma clearance in rat at 1 mg/kg, iv and 3 mg/kg, po; assay type: ADME, organism-based
In short: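 Rat PK, n = 2 each route. IV: 1.0 mg/kg as solution in 10% EtOH, 50% PEG 400, 40% saline (1 mg/mL). Oral: 3.0 mg/kg as fine microsuspension in 0.1% Tween 80 and 0.5% methyl cellulose in H2O (0.3 mg/mL). Plasma clearance and bioavailability derived from plasma levels.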

[6] = target: 5-hydroxytryptamine receptor 2B (Homo sapiens) (UniProt P41595); assay: Agonist activity at 5HT2B receptor (unknown origin) up to 10 uM
MDCK [7] = assay: Apparent permeability from apical to basolateral side in MDCK cells expressing human MDR1 gene; assay type: ADME, cell-based, Canis lupus familiaris; settings: dog; in short: as §1
[8] = Plasma concentration in mouse at 10 mg/kg, ip after 30 mins; assay type: ADME, organism-based
In short: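 Single time-point tissue distribution in mice. Dosed IP as a fine microsuspension in 0.1% Tween 80 and 0.5% methyl cellulose in H2O (1 mg/mL). Plasma and brain were sampled 30 min post dose, n = 3.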

Rattus norvegicus [9] = assay: Antidepressant activity in Sprague-Dawley rat assessed as reduction of immobility time at 56.6 mg/kg, ip measured up to 6 mins by forced swim test; assay type: functional, organism-based
[10] = target: Metabotropic glutamate receptor 3 (Rattus norvegicus) (UniProt P31422); assay: Negative allosteric modulation of rat mGlu3 receptor assessed as amplitude response at 30 uM relative to glutamate
In short: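 Calcium mobilization in cell line stably expressing rat mGlu3 with promiscuous Gα15; fluorescence read-out; amplitude of glutamate response with 30 μM test compound expressed as percentage of maximal response (100 μM glutamate); average of n = 3.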

[11] = target: Metabotropic glutamate receptor 5 (Rattus norvegicus, UniProt P31424); assay: Modulation of rat mGlu5 receptor assessed as calcium mobilization by cell based fluorescence assay; assay type: functional
In short: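 Calcium mobilization assay with fluorescence read-out in cells expressing mGlu5; full concentration-response curves; % Glu Max is the amplitude of response with 30 μM test compound as a percentage of the maximal response to 100 μM glutamate; values averaged over n-3.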

Mus musculus [12] = assay: Anxiolytic activity in ip dosed CD1 mouse assessed as inhibition of marble burying behavior after 30 mins; assay type: functional, organism-based
[13] = Half life in rat at 0.2 mg/kg, iv administered as cassette dose; assay type: ADME, organism-based; settings: in vivo
[14] = Plasma clearance in rat at 0.2 mg/kg, iv administered as cassette dose; assay type: ADME, organism-based
[15] = target: Metabotropic glutamate receptor 3 (Rattus norvegicus, UniProt P31422); assay: Negative allosteric modulation of rat mGlu3 receptor assessed as calcium mobilization by cell based fluorescence assay; assay type: functional
In short: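 Cell line stably expressing rat mGlu3 with the promiscuous G-protein Gα15. Calcium mobilization with fluorescence read-out, inhibition of the glutamate response. Full concentration-response curves, top concentration 30 μM. % Glu Max is the response with 30 μM test compound as a percentage of the maximal response to 100 μM glutamate. Values averaged over n-3.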

[16] = AUC (0 to infinity) in mouse at 10 mg/kg, ip; assay type: ADME, organism-based; set-up: dose 10 mg/kg, time infinity, route intraperitoneal; settings: in vivo
Cytochrome P450 1A2 = target: T1, Cytochrome P450 1A2 (Homo sapiens, UniProt P05177); assay: Inhibition of CYP1A2 in human liver microsomes by cocktail assay; assay type: ADME
T1 sequence (P05177 whole entry): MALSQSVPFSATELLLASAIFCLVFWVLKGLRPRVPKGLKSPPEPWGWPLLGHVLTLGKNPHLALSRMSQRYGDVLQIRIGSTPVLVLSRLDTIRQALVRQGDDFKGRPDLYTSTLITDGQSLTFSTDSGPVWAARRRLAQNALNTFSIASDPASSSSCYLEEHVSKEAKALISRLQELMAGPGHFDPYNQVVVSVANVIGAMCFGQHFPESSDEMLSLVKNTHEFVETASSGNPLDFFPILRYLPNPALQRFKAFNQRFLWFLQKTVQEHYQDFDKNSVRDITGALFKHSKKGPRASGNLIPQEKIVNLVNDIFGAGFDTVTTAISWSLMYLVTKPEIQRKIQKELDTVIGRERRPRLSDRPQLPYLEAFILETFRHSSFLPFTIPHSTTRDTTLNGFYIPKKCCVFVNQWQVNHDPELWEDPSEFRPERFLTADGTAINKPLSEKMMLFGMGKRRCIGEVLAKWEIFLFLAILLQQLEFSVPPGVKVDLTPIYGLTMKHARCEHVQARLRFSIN

Cytochrome P450 2D6 = Cytochrome P450 2D6 (Homo sapiens, UniProt P10635); assay: Inhibition of CYP2D6 in human liver microsomes by cocktail assay; assay type: ADME; in short: as §3
[17] = AUC (0 to infinity) in rat at 10 mg/kg, ip; assay type: ADME, organism-based; set-up: dose 10 mg/kg, time infinity, route intraperitoneal; settings: in vivo
in vivo [18] = settings: mouse, ip, 10 mg/kg
Mus musculus [19] = assay: Anxiolytic activity in CD1 mouse assessed as inhibition of marble burying behavior at 56.6 mg/kg, ip after 30 mins; assay type: functional, organism-based
[20] = target: 5-hydroxytryptamine receptor 2B (Homo sapiens) (UniProt P41595); assay: Binding affinity to 5HT2B receptor (unknown origin) at 10 uM by radioligand binding assay
Plasma [21] = assay: Fraction unbound in rat plasma; assay type: ADME, cell-free
in vivo [22] = settings: rat, ip, 10 mg/kg
[23] = Volume of distribution at steady state in rat at 0.2 mg/kg, iv administered as cassette dose; assay type: ADME, organism-based; settings: in vivo, read-out: Vdss
Cytochrome P450 2C9 = Cytochrome P450 2C9 (Homo sapiens, UniProt P11712); assay: Inhibition of CYP2C9 in human liver microsomes by cocktail assay; assay type: ADME; in short: as §3
Rattus norvegicus [24] = assay: Half life in rat at 1 mg/kg, iv and 3 mg/kg, po; assay type: ADME, organism-based; settings: in vivo; in short: as §2
Plasma [25] = assay: Fraction unbound in mouse plasma; assay type: ADME, cell-free
[26] = target: 5-hydroxytryptamine receptor 2B (Homo sapiens) (UniProt P41595); assay: Antagonist activity at 5HT2B receptor (unknown origin) up to 10 uM
[27] = Cmax in mouse at 10 mg/kg, ip; assay type: ADME, organism-based; set-up: dose 10 mg/kg, route intraperitoneal; settings: in vivo
Brain [28] = assay: Fraction unbound in mouse brain; assay type: ADME, tissue-based
[29] = Oral bioavailability in rat at 3 mg/kg; assay type: ADME, organism-based; settings: in vivo
[30] = Cmax in rat at 10 mg/kg, ip; assay type: ADME, organism-based; set-up: dose 10 mg/kg, route intraperitoneal; settings: in vivo

5-hydroxytryptamine receptor 2B (Homo sapiens), sequence (P41595 whole entry): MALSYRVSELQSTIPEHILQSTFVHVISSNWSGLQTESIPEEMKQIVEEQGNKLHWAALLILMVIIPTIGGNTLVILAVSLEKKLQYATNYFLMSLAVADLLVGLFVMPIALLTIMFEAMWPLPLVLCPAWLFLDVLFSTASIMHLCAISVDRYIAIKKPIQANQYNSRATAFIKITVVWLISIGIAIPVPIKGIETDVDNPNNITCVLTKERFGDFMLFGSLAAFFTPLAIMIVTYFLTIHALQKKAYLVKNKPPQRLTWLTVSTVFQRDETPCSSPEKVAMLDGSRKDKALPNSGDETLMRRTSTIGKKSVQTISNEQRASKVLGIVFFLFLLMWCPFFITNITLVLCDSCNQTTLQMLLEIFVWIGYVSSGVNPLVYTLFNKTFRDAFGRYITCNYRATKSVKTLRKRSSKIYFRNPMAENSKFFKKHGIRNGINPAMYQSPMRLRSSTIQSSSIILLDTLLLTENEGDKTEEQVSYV
Cytochrome P450 3A4, sequence (P08684 whole entry, canonical isoform): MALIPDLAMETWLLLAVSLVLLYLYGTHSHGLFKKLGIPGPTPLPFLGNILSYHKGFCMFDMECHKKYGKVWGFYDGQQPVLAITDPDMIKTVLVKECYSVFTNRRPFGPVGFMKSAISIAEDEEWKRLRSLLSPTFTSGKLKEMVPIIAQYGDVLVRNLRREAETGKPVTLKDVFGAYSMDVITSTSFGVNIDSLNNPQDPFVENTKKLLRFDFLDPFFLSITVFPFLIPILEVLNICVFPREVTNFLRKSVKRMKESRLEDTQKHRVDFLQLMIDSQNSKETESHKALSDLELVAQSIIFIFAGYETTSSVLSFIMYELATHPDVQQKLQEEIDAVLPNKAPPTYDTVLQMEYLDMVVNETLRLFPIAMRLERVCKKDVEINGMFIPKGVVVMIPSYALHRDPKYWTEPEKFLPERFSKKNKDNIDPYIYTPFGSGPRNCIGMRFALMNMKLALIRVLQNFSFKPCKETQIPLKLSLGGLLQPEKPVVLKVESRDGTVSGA
Metabotropic glutamate receptor 2 (Rattus norvegicus), sequence (P31421 19-872 limits assumed): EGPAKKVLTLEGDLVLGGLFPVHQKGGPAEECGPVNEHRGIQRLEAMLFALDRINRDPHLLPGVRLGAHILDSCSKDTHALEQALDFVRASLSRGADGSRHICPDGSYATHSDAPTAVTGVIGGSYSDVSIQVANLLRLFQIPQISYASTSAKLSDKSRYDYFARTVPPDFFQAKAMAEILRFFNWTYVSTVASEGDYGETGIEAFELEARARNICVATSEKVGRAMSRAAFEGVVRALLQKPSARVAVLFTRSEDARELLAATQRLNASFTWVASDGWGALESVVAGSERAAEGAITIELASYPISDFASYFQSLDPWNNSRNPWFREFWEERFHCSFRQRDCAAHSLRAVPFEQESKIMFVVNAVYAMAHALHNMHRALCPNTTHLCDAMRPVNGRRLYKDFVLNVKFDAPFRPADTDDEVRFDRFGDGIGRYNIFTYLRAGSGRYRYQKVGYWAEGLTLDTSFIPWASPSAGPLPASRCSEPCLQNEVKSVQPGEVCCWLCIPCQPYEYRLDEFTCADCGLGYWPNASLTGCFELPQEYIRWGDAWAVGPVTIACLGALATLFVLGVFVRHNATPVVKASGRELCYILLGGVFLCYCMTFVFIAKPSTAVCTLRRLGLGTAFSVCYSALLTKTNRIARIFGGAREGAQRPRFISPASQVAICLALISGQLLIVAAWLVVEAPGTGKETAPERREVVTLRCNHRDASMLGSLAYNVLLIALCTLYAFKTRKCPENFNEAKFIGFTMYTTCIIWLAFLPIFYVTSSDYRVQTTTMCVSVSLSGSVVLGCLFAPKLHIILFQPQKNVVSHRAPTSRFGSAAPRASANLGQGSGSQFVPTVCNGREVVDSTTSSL
Metabotropic glutamate receptor 5, sequence (P31424 whole entry): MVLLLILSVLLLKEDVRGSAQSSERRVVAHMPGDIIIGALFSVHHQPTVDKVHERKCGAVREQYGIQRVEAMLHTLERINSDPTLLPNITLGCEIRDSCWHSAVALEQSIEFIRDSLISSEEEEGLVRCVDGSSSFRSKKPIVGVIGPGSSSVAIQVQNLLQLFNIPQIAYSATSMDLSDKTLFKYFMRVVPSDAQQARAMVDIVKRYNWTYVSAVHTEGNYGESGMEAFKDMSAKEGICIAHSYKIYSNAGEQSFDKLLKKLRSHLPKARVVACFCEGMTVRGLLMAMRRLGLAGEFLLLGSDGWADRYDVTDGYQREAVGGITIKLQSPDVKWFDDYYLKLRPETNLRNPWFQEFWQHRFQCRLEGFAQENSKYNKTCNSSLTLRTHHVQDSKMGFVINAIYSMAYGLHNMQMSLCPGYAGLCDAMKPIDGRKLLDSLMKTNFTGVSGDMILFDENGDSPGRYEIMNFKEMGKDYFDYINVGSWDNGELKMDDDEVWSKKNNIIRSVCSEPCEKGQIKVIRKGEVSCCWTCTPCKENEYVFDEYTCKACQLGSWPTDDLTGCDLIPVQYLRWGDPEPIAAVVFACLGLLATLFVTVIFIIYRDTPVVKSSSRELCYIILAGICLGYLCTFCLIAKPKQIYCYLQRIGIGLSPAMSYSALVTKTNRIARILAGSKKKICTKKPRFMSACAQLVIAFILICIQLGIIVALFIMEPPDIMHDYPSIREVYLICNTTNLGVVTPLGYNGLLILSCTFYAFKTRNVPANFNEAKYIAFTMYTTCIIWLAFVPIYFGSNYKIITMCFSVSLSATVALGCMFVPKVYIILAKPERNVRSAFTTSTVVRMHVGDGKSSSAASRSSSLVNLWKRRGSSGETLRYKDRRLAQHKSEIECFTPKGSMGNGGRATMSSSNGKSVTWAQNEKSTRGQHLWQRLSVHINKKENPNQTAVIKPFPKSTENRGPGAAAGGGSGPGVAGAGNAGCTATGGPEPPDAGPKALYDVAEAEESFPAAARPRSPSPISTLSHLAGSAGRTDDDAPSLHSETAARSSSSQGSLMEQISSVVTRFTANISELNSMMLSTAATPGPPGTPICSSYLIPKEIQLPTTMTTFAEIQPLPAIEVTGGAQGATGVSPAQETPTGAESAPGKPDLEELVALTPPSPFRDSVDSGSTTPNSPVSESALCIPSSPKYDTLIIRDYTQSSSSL
Cytochrome P450 2C9, sequence (P11712 whole entry): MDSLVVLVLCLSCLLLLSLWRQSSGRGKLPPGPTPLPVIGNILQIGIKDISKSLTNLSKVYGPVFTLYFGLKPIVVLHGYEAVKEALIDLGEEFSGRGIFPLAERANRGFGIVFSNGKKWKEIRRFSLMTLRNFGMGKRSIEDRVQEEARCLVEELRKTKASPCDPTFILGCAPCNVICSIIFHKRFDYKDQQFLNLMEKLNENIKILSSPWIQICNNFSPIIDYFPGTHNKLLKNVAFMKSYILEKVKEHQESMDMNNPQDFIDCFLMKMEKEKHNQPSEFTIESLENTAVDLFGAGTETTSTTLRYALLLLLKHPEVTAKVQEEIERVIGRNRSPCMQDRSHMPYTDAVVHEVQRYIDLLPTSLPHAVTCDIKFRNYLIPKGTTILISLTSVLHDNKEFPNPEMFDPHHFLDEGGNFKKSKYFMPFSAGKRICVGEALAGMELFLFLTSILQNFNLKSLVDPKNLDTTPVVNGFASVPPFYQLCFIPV
Metabotropic glutamate receptor 3, sequence (P31422 whole entry): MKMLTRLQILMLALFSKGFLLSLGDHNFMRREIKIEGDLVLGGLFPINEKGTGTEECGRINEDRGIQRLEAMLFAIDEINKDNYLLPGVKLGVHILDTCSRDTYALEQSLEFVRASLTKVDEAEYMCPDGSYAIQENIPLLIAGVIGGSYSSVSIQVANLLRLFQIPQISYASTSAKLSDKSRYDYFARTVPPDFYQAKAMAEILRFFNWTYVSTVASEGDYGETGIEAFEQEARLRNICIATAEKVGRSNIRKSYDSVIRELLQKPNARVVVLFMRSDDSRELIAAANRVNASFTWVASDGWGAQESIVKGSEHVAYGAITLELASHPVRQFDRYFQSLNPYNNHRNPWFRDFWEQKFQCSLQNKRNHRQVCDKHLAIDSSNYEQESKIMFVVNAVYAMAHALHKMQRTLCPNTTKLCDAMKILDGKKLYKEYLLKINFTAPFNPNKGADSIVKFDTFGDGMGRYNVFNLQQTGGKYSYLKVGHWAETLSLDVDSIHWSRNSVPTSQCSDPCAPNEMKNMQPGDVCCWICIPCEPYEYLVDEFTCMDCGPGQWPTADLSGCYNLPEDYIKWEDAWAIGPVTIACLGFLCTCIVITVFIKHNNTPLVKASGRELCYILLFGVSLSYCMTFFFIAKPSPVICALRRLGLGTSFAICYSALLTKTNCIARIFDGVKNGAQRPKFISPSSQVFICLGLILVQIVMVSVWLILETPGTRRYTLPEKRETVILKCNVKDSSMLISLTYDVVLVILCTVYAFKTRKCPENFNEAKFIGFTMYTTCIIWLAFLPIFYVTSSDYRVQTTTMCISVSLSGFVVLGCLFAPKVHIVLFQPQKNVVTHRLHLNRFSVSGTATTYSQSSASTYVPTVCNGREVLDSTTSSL
Cytochrome P450 2D6, sequence (P10635 whole entry): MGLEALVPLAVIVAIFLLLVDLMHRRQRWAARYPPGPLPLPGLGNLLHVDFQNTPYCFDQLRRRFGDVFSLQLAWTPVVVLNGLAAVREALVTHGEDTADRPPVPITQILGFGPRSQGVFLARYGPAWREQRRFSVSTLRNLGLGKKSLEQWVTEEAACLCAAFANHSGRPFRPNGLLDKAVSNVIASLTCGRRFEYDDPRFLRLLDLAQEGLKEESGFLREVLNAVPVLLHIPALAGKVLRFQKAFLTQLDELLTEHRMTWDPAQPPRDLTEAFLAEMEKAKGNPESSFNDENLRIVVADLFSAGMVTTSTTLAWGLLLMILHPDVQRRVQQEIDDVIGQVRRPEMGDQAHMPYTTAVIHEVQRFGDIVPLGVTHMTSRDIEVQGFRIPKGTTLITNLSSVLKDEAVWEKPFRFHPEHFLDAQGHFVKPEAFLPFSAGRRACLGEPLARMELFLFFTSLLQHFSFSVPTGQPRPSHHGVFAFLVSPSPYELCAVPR

C[C@@H]1CN(c2cccnc2F)C(=O)c2cc(COc3ccc(Cl)cn3)nn21
Papp (MDCK [1]): 49.9 ×10⁻⁶ cm/s | Fu (Brain [2]): 0.052 | Vd [3]: 1.4 L/kg | Activity [4]: inactive | IC50 (Cytochrome P450 3A4): > 30 µM | clearance [5]: 30 mL/min/kg | Activity [6]: inactive | Papp (MDCK [7]): 45 ×10⁻⁶ cm/s | concentration at 0.5 h [8]: 2.29 µM | Activity (Rattus norvegicus [9]): Active | Activity [10]: 1.71% | EC50 [11]: > 30 µM | inhibition (Mus musculus [12]): Dose-dependent effect | half-life [13]: 42 min | clearance [14]: 37 mL/min/kg | IC50 [15]: 0.392 µM | AUC(0-inf) [16]: 7.26 µM·h | IC50 (Cytochrome P450 1A2): > 30 µM | IC50 (Cytochrome P450 2D6): > 30 µM | AUC(0-inf) [17]: 11.5 µM·h | Tmax (in vivo [18]): 30 min | inhibition (Mus musculus [19]): Active | inhibition [20]: 65% | Fu (Plasma [21]): 0.083 | Tmax (in vivo [22]): 12.3 min | Vd [23]: 1.6 L/kg | IC50 (Cytochrome P450 2C9): 25.6 µM | t1/2 (Rattus norvegicus [24]): 49 min | Fu (Plasma [25]): 0.163 | Activity [26]: Active | Cmax [27]: 4.48 µM | Fu (Brain [28]): 0.035 | bioavailability [29]: 60% | Cmax [30]: 4.57 µM
